# Source: PubChem (several laboratories)
# Most compounds without a hit are left out; they make up all but 2.2% or so of the library.
# HNF4A DNA FP: change in binding of human HNF4 alpha to DNA; P41235; HNF4a-FITC DNA binding, fluorescence polarization, 1 h; activity change, % at 10 µM; 360,000 tested, 0.3% active; AID 1224865; in the data active = activity change above about 30%, passing the limit was not always enough
# Target sequence (P41235 whole entry, looked up): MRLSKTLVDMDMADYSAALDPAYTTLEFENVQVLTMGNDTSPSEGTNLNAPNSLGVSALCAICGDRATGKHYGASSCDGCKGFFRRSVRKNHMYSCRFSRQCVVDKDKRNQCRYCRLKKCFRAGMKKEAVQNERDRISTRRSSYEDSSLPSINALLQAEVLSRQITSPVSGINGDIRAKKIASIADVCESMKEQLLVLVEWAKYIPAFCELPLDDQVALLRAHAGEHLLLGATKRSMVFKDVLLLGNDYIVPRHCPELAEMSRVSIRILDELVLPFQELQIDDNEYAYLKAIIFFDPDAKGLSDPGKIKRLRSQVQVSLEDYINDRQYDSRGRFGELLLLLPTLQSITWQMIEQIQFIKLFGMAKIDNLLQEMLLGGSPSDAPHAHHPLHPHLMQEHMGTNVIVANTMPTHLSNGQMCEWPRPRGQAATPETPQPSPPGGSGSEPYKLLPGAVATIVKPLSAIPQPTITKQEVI
# Granule exo inh: lytic granule exocytosis inhibition. TALL-104 LAMP-1 surface exposure, flow cytometry; cells stimulated with thapsigargin and PMA. inhibition, % at 10 µM. 360,000 tested, 0.66% active;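 active = inhibition above about 55%, limit read from the data; inconclusive = no clear call, values can overlap the other calls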
# CSN deneddyl inh: blocks human CSN-mediated cullin deneddylation; Q92905; Purified CSN, SCF-Nedd8-OG deneddylation, fluorescence polarization; inhibition, % at 12.5 µM; 360,000 tested, 0.38% active; AID 651999;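 active = pattern-corrected inhibition above about 35%, with an unprinted fluorescence ratio check between 0.5 and 1.5, limit read from the data, passing the limit was not always enough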;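 note: 0% = enzyme with substrate and 100% = substrate without enzyme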
#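 Test system: Human Csn5 produced in HEK293T cells | Compound: 12.5 µM single point | Times: 90 min, room temperature | Signal: Fluorescence polarization readout | Read-out basis: % inhibition of substrate cleavage by Csn5 | Controls: no-enzyme wells high, enzyme-with-substrate wells low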
# Myeloid diff 2: promotes myeloid progenitor differentiation | ER-HoxA9 myeloid progenitors, lysozyme-GFP differentiation, flow cytometry | calls only at 10 µM | 360,000 tested, 1% active;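 active = normalized GFP-positive differentiation at or above the plate's own cutoff, the solvent-only control mean plus 3 SD; inconclusive = no clear call, values can overlap the other calls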;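 note: cells exposed to compound for four days before flow analysis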
# Granule exo CP1: lytic granule exocytosis inhibition. 1,500 tested, 11% active. shares compounds with Granule exo inh. TALL-104 cells, LAMP-1 externalization, flow cytometry; stimulated with PMA plus thapsigargin. inhibition, % at 10 µM; in the data active = inhibition above about 60%;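 note: 0% = stimulated vehicle wells and 100% = unstimulated wells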
# An asterisk follows results filed as active; i = inactive; ? = inconclusive; . = not tested or not shown; + = active, no number.
SMILES,HNF4A DNA FP,Granule exo inh,CSN deneddyl inh,Myeloid diff 2,Granule exo CP1
COc1ccc(NC(=O)CN(c2ccc(OC)c(Cl)c2)S(=O)(=O)c2ccccc2)cc1,3,56*,1,i,-3
CN(C)CC(O)COC(c1ccc(Cl)cc1)c1ccc(Cl)cc1 (centres undefined),2,66*,-4,i,-3
Cc1nc2ccccc2n1CC(O)Cn1c2ccccc2c2ccccc21 (centres undefined),-2,58*,-5,+,-10
Cc1ccc(Cl)cc1-c1cc(C(=O)NCc2ccc(C(F)(F)F)cc2)[nH]n1,0,96*,1,i,103*
CN(c1ccccc1)S(=O)(=O)c1ccc(C(=O)NCCc2ccc(F)cc2)cc1,-2,72*,3,i,-4
N=c1c2c(n(Cc3ccc(F)cc3)c3c1CCC3)CCCC2,-3,-1,6,i,.
CCOc1ccc(S(=O)(=O)NCCC(=O)NCc2cccnc2)cc1,2,-2,-1,i,.
COc1ccccc1N(CC(=O)Nc1ccc2c(c1)OCCO2)S(=O)(=O)c1ccc(C)cc1,3,73*,1,i,-10
C[C@H](O)[C@@H]1CN2CCc3c([nH]c4ccc(-c5ccc6c(c5)OCO6)cc34)[C@@H]2C[C@@H]1N(C)C(=O)Nc1ccc(F)cc1,4,65*,7,i,1
CCOC(=O)c1c(-c2ccc(OC)cc2)oc2ccc(O)cc12,2,63*,2,i,-12
Cc1ccc(NS(=O)(=O)c2cccc(C(=O)NCCc3c[nH]c4ccccc34)c2)c(C)c1,-1,62*,0,i,1
CN1CCN(C(=O)OCCOCCOC(=O)N2CCN(C)CC2)CC1,-5,60*,1,i,-4
CCCCc1cc(C(=O)Cc2ccccn2)c(O)cc1O,3,-11,-2,i,.
CC(/C=N\NC(=O)c1ccc2c(c1)OCO2)c1ccccc1 (centres undefined),3,3,6,i,.
COc1cc2c(cc1OC)C(C)N(CCc1ccc(Cl)cc1)CC2 (centres undefined),2,62*,3,i,-12
S=c1nccc(-c2ccc3c(c2)CCO3)[nH]1,-2,59*,2,i,-12
Cc1ccc(NC(=O)CCN2C(=O)C3CCCCC3C2=O)cc1[N+](=O)[O-] (centres undefined),0,4,4,i,.
CN(C)C(=O)c1ccc(NC(=O)COC(=O)C2(c3ccccc3)CCCC2)cc1,3,76*,0,i,-5
COc1ccc(OC)c(-c2csc(NC(=O)Cc3ccc(F)cc3)n2)c1,1,97*,6,i,-12
ClCC(CNCc1ccccc1)c1ccccc1 (centres undefined),-2,-4,0,i,.
COC(=O)c1ccc(COc2ccccc2/C=N/NC(=O)c2cccnc2)cc1,1,2,4,i,.
CCC(C)[C@H](NC(=O)NCc1ccccc1)C(=O)O (some centres undefined),3,100*,-2,i,-11
COC(C/C=C/[C@H](O)[C@@H](C)OCc1ccccc1)OC,0,96*,-6,i,-5
COC1=CC(=O)C[C@@H](C)[C@]12Oc1c(Cl)c(OC)cc(OC)c1C2=O,6,-2,2,i,.
O=C(NCC1CCCCC1)c1cccc(-c2ccc(O)cc2)c1,0,59*,0,?,-4
SMILES,HNF4A DNA FP,Granule exo inh,CSN deneddyl inh,Myeloid diff 2,Granule exo CP1
C=CCN(c1ccc(C(=O)NCCSc2ccccc2)cc1)S(C)(=O)=O,-3,29,3,i,.
CC(C)c1ccc(/C=C2\CC/C(=C\C=N\N(C)C)C2=O)cc1,15,0,7,i,.
CCCCC(=O)Nc1nc(C)c(-c2csc(Nc3ccccc3OC)n2)s1,10,57*,7,i,-14
CCOc1ccc(CNC(=O)Cn2ccc3cc(S(=O)(=O)N4CCCC4)ccc32)cc1,4,0,3,i,.
CCN(CC)S(=O)(=O)c1ccc(Oc2ccccc2OC)cc1,-2,69*,9,i,-3
Cc1ccc2sc(N(CCCN(C)C)C(=O)c3ccc(S(=O)(=O)N(C)Cc4ccccc4)cc3)nc2c1C,1,66*,-1,i,58
Cc1cnc(C(=O)NCC(=O)Nc2ccccc2Br)cn1,-7,-23,7,i,.
CCOC(=O)c1cc(NC(=O)c2ccc(C)cc2)c(=O)oc1C(F)(F)F,0,-3,5,i,.
O=C(Nc1ccc2nc(-c3cccs3)c(-c3cccs3)nc2c1)N1CCOCC1,7,101*,7,i,99*
COc1ccc2[nH]c3c(N4CCc5ccccc5C4)ncnc3c2c1,0,99*,1,?,102*
Cn1c2c(sc1=O)CCC2,-1,2,-2,i,.
CCOC(=O)C1(C)CCCN(C(=O)c2ccccc2F)C1 (centres undefined),2,3,-1,i,.
CCN(CC)S(=O)(=O)c1ccc(N2CC(C(=O)N3Cc4ccccc4CC3C(N)=O)CC2=O)cc1 (centres undefined),3,3,-2,i,.
O=C(CNC(=O)c1ccncc1)Nc1ccc(F)c(F)c1,5,-2,2,?,.
CC1Cc2ccccc2N1C(=O)c1cc2cccnc2n(C)c1=O (centres undefined),-1,-6,0,i,.
CCOC(=O)c1cc2c(=O)n3ccccc3nc2n(C)c1=NC(=O)c1c(-c2c(F)cccc2Cl)noc1C,3,-4,-4,i,.
Cc1ccc(CNC(=O)C2CC(c3cccc(F)c3)=NO2)cc1 (centres undefined),-4,72*,11,i,-15
CC(=O)OC1CCC2(C)C3CCC4(C)C(C(C)=O)CCC4C3CC3OC32C1 (centres undefined),1,2,2,i,.
CC[C@]12c3[nH]c4cc(-c5ccco5)ccc4c3CCN1C(=O)[C@@H](CC(=O)NCCC1=CCCCC1)C[C@@H]2C(=O)N1CCN(C(=O)c2ccco2)CC1,0,4,26,i,.
COc1ccc(N(CC(=O)NCCC2=CCCCC2)S(=O)(=O)c2ccccc2)cc1,4,62*,1,i,-5
COc1ccc(-c2noc(CCC(=O)N3CCN(c4cccc(OC)c4)CC3)n2)cc1,1,-9,1,i,.
COc1cccc(C(C)(O)c2nc(-c3ccc(F)cc3OC)cs2)c1 (centres undefined),1,-7,1,i,.
Cc1ccc(NC(=O)CSc2nc3ccccc3c(=O)n2CCCN2CCCCC2)cc1Cl,7,79*,5,i,58
COc1cccc(CN2CCC(C(=O)Nc3ccc(-c4cccc(C)c4)cc3)CC2)c1O,3,74*,0,i,3
